Test results from ChEMBL document CHEMBL2177027, “Exploring the directionality of 5-substitutions in a new series of 5-alkylaminopyrazolo[4,3-e]1,2,4-triazolo[1,5-c]pyrimidine as a strategy to design novel human a(3) adenosine receptor antagonists” (J Med Chem, 2012).

Tests used:
Adenosine receptor A3 = target: T1, Adenosine receptor A3 (Homo sapiens, UniProt P0DMS8); test: Displacement of [3H]NECA from human adenosine A3 receptor expressed in CHO cell membrane; assay type: cell membranes
T1 sequence (P0DMS8 whole entry): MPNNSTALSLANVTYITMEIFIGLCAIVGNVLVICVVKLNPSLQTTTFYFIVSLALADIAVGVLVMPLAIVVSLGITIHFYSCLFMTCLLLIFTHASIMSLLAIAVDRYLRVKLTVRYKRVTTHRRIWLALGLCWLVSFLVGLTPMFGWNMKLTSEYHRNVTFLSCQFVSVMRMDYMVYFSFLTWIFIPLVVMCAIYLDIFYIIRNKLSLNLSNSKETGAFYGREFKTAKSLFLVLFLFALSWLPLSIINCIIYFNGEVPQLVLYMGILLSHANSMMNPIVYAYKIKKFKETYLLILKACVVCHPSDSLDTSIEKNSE
Method in brief: (§1)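 CHO cells stably transfected with the human receptor subtype. Membranes were prepared by a 1000g spin to clear fragments and nuclei, then pelleted from the supernatant at 100 000g. Pellet was resuspended in the respective binding buffer, frozen in liquid nitrogen and stored until radioligand competition binding.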

Adenosine receptor A1 = target: T2, Adenosine receptor A1 (Homo sapiens, UniProt P30542); test: Displacement of [3H]CCPA from human adenosine A1 receptor expressed in CHO cell membrane; assay type: cell membranes; method in brief: as §1
T2 sequence (P30542 whole entry): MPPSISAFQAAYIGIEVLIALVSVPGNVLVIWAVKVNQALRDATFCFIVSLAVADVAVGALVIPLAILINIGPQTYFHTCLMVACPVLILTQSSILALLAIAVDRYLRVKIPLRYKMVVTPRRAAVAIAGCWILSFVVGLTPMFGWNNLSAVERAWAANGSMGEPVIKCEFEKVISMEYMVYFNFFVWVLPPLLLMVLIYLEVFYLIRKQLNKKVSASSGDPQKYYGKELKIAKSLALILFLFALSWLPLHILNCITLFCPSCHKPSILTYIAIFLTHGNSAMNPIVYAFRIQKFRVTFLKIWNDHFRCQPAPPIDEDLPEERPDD

[1] = Selectivity ratio of Ki for human adenosine A1 receptor expressed in CHO cell membrane to Ki for human adenosine A2A receptor expressed in CHO cell membrane; assay type: cell-based
[2] = target: Adenosine receptors; A1 & A3 (Homo sapiens) (UniProt P30542+P0DMS8); test: Selectivity ratio of Ki for human adenosine A1 receptor expressed in CHO cell membrane to Ki for human adenosine A3 receptor expressed in CHO cell membrane; assay type: cell-based
Adenosine receptor A2a = Adenosine receptor A2a (Homo sapiens, UniProt P29274); test: Displacement of [3H]NECA from human adenosine A2A receptor expressed in CHO cell membrane; assay type: cell membranes; method in brief: as §1
Sequence of Adenosine receptor A2a (P29274 whole entry): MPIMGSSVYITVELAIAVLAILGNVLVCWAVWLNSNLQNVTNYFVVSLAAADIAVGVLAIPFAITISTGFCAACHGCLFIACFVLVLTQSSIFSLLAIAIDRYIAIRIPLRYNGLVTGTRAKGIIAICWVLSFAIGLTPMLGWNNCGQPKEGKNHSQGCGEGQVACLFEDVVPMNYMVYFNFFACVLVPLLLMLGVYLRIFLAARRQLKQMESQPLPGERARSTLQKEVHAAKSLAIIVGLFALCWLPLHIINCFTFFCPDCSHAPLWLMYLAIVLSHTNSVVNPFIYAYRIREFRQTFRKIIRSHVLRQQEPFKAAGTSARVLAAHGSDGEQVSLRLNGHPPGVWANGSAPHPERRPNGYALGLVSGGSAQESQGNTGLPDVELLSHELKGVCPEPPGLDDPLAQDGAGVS

Adenosine receptor A2b = target: T3, Adenosine receptor A2b (Homo sapiens, UniProt P29275); test: Antagonist activity at human adenosine A2B receptor expressed in CHO cells assessed as NECA-induced adenylate cyclase activity; assay type: functional, cell-based
T3 sequence (P29275 whole entry): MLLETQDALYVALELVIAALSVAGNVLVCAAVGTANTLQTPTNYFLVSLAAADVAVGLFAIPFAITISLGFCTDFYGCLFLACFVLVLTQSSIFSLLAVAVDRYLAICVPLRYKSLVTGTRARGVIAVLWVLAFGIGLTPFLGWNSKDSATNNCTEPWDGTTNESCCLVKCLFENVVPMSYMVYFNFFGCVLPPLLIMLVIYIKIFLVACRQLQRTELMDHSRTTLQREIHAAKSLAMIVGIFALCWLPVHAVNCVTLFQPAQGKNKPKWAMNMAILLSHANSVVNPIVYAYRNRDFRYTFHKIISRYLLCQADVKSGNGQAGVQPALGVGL
Method in brief: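 Membranes from stably transfected CHO cells made with a single high-speed spin of the homogenate. Incubated 20 min with about 150 000 cpm [α-³²P]ATP in mixture lacking EDTA and NaCl. IC50 taken from concentration-dependent inhibition of NECA-stimulated adenylyl cyclase using Hill equation.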

[3] = Selectivity ratio of Ki for human adenosine A2A receptor expressed in CHO cell membrane to Ki for human adenosine A3 receptor expressed in CHO cell membrane; assay type: cell-based

| SMILES | Ki (Adenosine receptor A3) | Ki (Adenosine receptor A1) | Ratio Ki [1] | Ratio Ki [2] | Ki (Adenosine receptor A2a) | Ki (Adenosine receptor A2b) | Ratio Ki [3] |
| --- | --- | --- | --- | --- | --- | --- | --- |
| Cn1cc2c(nc(NCC3CCCCC3)n3nc(-c4ccco4)nc23)n1 | 47.3 nM | 802 nM | 0.98 | 17 | 814 nM | 9650 nM | 17.2 |
| CCC(CO)Nc1nc2nn(C)cc2c2nc(-c3ccco3)nn12 (stereo unspecified) | 62.9 nM | 219 nM | 1.06 | 3.48 | 207 nM | > 10000 nM | 3.29 |
| CCCCCN(CCCCC)c1nc2nn(C)cc2c2nc(-c3ccco3)nn12 | 824 nM | 3330 nM | 0.44 | 4.04 | 7490 nM | > 10000 nM | 9.09 |
| CC[C@@H](C)Nc1nc2nn(C)cc2c2nc(-c3ccco3)nn12 | 5.93 nM | 165 nM | 0.61 | 27.8 | 272 nM | 4810 nM | 45.9 |
| COCCNc1nc2nn(C)cc2c2nc(-c3ccco3)nn12 | 246 nM | 2400 nM | 5.9 | 9.76 | 407 nM | > 10000 nM | 1.65 |
| Cn1cc2c(nc(NC(CO)CO)n3nc(-c4ccco4)nc23)n1 | 536 nM | 639 nM | 1.07 | 1.19 | 597 nM | > 10000 nM | 1.11 |
| Cn1cc2c(nc(NC3CCCC3)n3nc(-c4ccco4)nc23)n1 | 7.68 nM | 80.1 nM | 0.62 | 10.4 | 130 nM | 2650 nM | 16.9 |
| COc1nc2nn(C)cc2c2nc(-c3ccco3)nn12 | 822 nM | > 30000 nM | – | > 36.5 | > 30000 nM | > 10000 nM | > 36.5 |
| C[C@@H](Nc1nc2nn(C)cc2c2nc(-c3ccco3)nn12)c1ccccc1 | 3.71 nM | 945 nM | 24.7 | 255 | 38.2 nM | 12200 nM | 10.3 |
| CN(Cc1ccccc1)c1nc2nn(C)cc2c2nc(-c3ccco3)nn12 | 18 nM | 566 nM | 0.52 | 31.4 | 1080 nM | > 10000 nM | 60 |
| Cn1cc2c(nc(NCc3ccc(Cl)cc3)n3nc(-c4ccco4)nc23)n1 | 1.99 nM | 322 nM | 4.27 | 162 | 75.4 nM | 2620 nM | 37.9 |
| Cn1cc2c(nc(NC3CCCCCCC3)n3nc(-c4ccco4)nc23)n1 | 15.5 nM | 484 nM | 1.73 | 31.2 | 279 nM | > 10000 nM | 18 |
| Cn1cc2c(nc(NCCCCO)n3nc(-c4ccco4)nc23)n1 | 252 nM | 1040 nM | 4.14 | 4.13 | 251 nM | > 10000 nM | 1 |
| Cn1cc2c(nc(NC3CCC3)n3nc(-c4ccco4)nc23)n1 | 17.6 nM | 169 nM | 2.01 | 9.6 | 83.9 nM | 1110 nM | 4.77 |
| CC(O)CNc1nc2nn(C)cc2c2nc(-c3ccco3)nn12 (stereo unspecified) | 356 nM | 375 nM | 2.76 | 1.05 | 136 nM | > 3000 nM | 0.38 |
| Cn1cc2c(nc(NC34CC5CC(CC(C5)C3)C4)n3nc(-c4ccco4)nc23)n1 | 37.8 nM | 3310 nM | – | 87.6 | > 30000 nM | > 10000 nM | > 794 |
| Cn1cc2c(n1)[nH]c(=O)n1nc(-c3ccco3)nc21 | 5280 nM | > 30000 nM | – | > 5.68 | > 30000 nM | > 10000 nM | > 5.68 |
